# Assay results as given in PMC9366314 (Acta Pharmaceutica Sinica. B, 2022).
# Assays:
# 92.1 cells = assay: Clonogenic; type: cell-based; details: 1 and 3 μmol/L; 9 days
# Summary of the method: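 92.1 cells were exposed to test compound for 9 days, and colonies were counted with a colony counter. Data are mean ± SEM, n = 3.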
# MP41 cells [1] = assay: Transwell invasion assay, MP41; type: cell-based; details: 3, 10, and 20 μmol/L
# Summary of the method: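 MP41 cells (1 × 10^4/well) were placed in Transwell upper chambers, with RPMI-1640 plus 20% FBS in the lower chamber, and left overnight. Cells were then exposed to test compound for 48 h. Non-migrated cells in the upper chamber were removed. Cells in the lower chamber were stained with crystal violet for 0.5 h and counted by microscope at ×100. Data are mean ± SEM, n = 3.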
# MP41 cells [2] = assay: Cell cycle analysis by flow cytometry, MP41; type: cell-based; details: 48 h
# Summary of the method: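 MP41 cells were seeded at 3 × 10^5 cells/well, left overnight, then exposed to test compound for 48 h. Cells were washed and fixed in 70% ethanol at 4 °C for 12 h. Staining with RNase (100 μg/mL) and PI (50 μg/mL) ran at 37 °C for 0.5 h. Phase distribution was read by flow cytometry. Data are mean ± SEM, n = 3.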
# CHO-M1 cells = assay: Cytotoxicity on CHO-M1 cells; type: cell-based; details: CCK-8
# [3] = test system: 92.1 cells (GNAQ Q209L mutation); assay: Cell proliferation inhibition assay; type: cell-based; details: 72 h, read-out: Antiproliferation (IC50, μmol/L) 92.1
# Summary of the method: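 Uveal melanoma cells were grown in RPMI-1640 with 10% FBS at 37 °C, 5% CO2. They were resuspended at 3 × 10^3 cells/mL, seeded and left overnight. Cells were exposed to a concentration series of test compound for 72 h. CCK-8 was added for 2–4 h and absorbance read at 450 nm. IC50 values were fitted from the curves and reported as mean ± SEM, n = 3.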
# phosphorylated YAP = assay: Western blot of phosphorylated YAP in MP41 xenograft tumor tissues; type: in vivo, mice; details: testing dose
# Summary of the method: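 Nude BALB/c nu/nu mice (18–22 g, 6–8 weeks) bearing MP41 xenografts were randomised (n = 6/group) and dosed ip daily for 21 days (5, 15 or 30 mg/kg/day arms). Tumours were taken on Day 22 and lysed in RIPA with phosphatase and protease inhibitors. Lysates were spun at 15,000 rpm, 4 °C for 15 min, protein quantified by BCA, run on 8–12% SDS-PAGE, transferred to PVDF, blocked in 5% BSA and detected by ECL.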
smiles,measurement,setting,value
CN1CCC[C@H]1CN1CCn2cc(-c3ccccc3)nc2[C@@H]1CC1CCCCC1 [GQ262],Colony formation of 92.1 cells,92.1 cells,obviously blocked the colony formation
same,MP41 cell invasion,MP41 cells [1],poor invasion
same,Cellular proportion in G0/G1 phase,MP41 cells [2]; 3 μmol/L,78.0%
same,Cellular proportion in G0/G1 phase,MP41 cells [2]; 10 μmol/L,79.4%
same,"Cell viability of CHO-M1 cells, 2 h","CHO-M1 cells; 2 h, 10 and 20 μmol/L",did not impact the cell viability
same,"Cell viability of CHO-M1 cells, 24 h","CHO-M1 cells; 24 h, up to 20 μmol/L",did not impact the cell viability
same,IC50,[3],10.4 ± 0.1 µmol/L
same,Phosphorylated YAP expression in tumor tissues,phosphorylated YAP,increased the accumulation of phosphorylated YAP
